Measured values as given in ChEMBL document CHEMBL1158524, “Synthesis and SAR of novel imidazoles as potent and selective cannabinoid CB2 receptor antagonists with high binding efficiencies” (Bioorg Med Chem Lett, 2010).

Assays:
Cannabinoid receptor 2 [1] = target: T1, Cannabinoid receptor 2 (Homo sapiens, UniProt P34972); experiment: Displacement of [3H]CP-55940 from human CB2 receptor expressed in CHO cells; assay type: cell-based
Procedure, shortened: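 CHO cells stably transfected with human CB2 receptor. Values are the mean of at least three independent experiments.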

Cannabinoid receptor 2 [2] = target: T1, Cannabinoid receptor 2; experiment: Antagonist activity at human CB2 receptor assessed as inhibition of forskolin-stimulated cAMP accumulation in presence of JWH133; assay type: functional; settings: read-out: pA2 (converted)
Procedure, shortened: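 Human CB2 cAMP accumulation assay measuring dose-dependent antagonism of the CB2-selective agonist JWH133, expressed as pA2 ± error. Incubation was 20 min, or 4 h for some compounds. Based on at least three independent experiments.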

Cannabinoid receptor 2 [3] = target: T1, Cannabinoid receptor 2; experiment: Inverse agonist activity at human CB2 receptor assessed as stimulation of cAMP accumulation after 20 mins
Cannabinoid receptor 2 [4] = target: T1, Cannabinoid receptor 2; experiment: Inverse agonist activity at human CB2 receptor assessed as inhibition of forskolin-stimulated cAMP accumulation after 4 hrs; assay type: functional
Procedure, shortened: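 Functional human CB2 cAMP accumulation assay with the incubation extended to 4 h. Inverse agonism read out as pEC50. Values are the mean of at least three independent experiments.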

Cannabinoid receptor 1 = Cannabinoid receptor 1 (Homo sapiens, UniProt P21554); experiment: Displacement of [3H]CP-55940 from human CB1 receptor expressed in CHO cells; assay type: cell-based
Procedure, shortened: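 CHO cells stably transfected with human CB1 receptor. Values are the mean of at least three independent experiments.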

Homo sapiens = species on record: Homo sapiens; experiment: Selectivity ratio of Ki for human CB1 to Ki for human CB2

T1 sequence (P34972 whole entry): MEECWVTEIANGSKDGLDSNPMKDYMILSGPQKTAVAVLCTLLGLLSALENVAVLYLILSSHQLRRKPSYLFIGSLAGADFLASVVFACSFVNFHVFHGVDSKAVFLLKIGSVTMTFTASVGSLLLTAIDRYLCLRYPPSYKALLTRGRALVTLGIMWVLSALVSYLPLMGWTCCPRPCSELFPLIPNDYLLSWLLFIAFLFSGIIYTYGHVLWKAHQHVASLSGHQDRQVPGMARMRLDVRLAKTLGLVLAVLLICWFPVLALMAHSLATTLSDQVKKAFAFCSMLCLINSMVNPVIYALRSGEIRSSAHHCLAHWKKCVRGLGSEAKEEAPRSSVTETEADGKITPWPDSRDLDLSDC
Cannabinoid receptor 1, sequence (P21554 whole entry): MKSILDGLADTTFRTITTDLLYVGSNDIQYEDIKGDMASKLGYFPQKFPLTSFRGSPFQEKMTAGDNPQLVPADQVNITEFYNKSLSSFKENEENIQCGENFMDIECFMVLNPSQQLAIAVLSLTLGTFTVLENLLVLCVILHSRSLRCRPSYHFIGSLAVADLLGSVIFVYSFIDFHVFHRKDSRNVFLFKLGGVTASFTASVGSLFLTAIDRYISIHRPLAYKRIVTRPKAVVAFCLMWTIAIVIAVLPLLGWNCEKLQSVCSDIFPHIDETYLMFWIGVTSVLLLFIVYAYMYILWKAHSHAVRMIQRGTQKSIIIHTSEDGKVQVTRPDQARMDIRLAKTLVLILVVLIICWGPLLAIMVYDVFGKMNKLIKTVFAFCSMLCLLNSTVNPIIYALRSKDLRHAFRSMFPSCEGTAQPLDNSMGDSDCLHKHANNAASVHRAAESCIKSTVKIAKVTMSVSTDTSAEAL

SMILES	Ki (Cannabinoid receptor 2 [1])	Kb (Cannabinoid receptor 2 [2])	EC50 (Cannabinoid receptor 2 [3])	EC50 (Cannabinoid receptor 2 [4])	Ki (Cannabinoid receptor 1)	Ratio (Homo sapiens)
Cc1nc(C(=O)NC23CC4CC(CC(C4)C2)C3)c(C)n1-c1ccccc1	0.0027 µM	0.00158 µM	0.000794 µM	0.000794 µM	4.89 µM	1810
CCc1c(C(=O)NC23CC4CC(CC(C4)C2)C3)nc(C)n1-c1ccccc1	0.00103 µM	0.001 µM	0.02 µM	0.000251 µM	> 10 µM	> 9710
Cc1nc(C(=O)NCc2ccccc2C(F)(F)F)c(C)n1-c1ccccc1	0.0035 µM	–	0.0002 µM	–	1.42 µM	406
Cc1nc(C(=O)NC23CC4CC(CC(C4)C2)C3)c(Cl)n1-c1ccccc1	0.0238 µM	–	0.0631 µM	–	> 10 µM	> 420
Cc1nc(C(=O)NC[C@H]2C[C@@H]3C[C@H](C2)C3(C)C)c(C)n1-c1ccccc1	0.02 µM	–	0.0316 µM	–	3.99 µM	200
CCc1nc(C(=O)NC23CC4CC(CC(C4)C2)C3)cn1-c1ccccc1	0.0127 µM	–	0.0126 µM	0.00631 µM	> 1 µM	> 79
C[C@H](NS(C)(=O)=O)c1ccc(S(=O)(=O)c2ccc(Cl)cc2S(=O)(=O)c2ccccc2F)cc1	0.0008 µM	0.001 µM	0.00794 µM	0.00501 µM	3.54 µM	4420
CCCCc1c(C(=O)NC23CC4CC(CC(C4)C2)C3)nc(C)n1-c1ccccc1	0.0098 µM	–	0.00501 µM	–	2 µM	> 102
Cc1nc(C(=O)NC23CC4CC(CC(C4)C2)C3)c(Br)n1-c1ccccc1	0.0084 µM	–	–	–	> 10 µM	> 1190
CSc1c(C(=O)NC23CC4CC(CC(C4)C2)C3)nc(C)n1-c1ccccc1	0.01 µM	–	0.00631 µM	–	> 10 µM	> 1000
Cc1nc(C(=O)NC23CC4CC(CC(C4)C2)C3)c(C)n1C1CCCCC1	0.02 µM	–	0.126 µM	–	> 10 µM	> 500
Cc1nc(C(=O)NC2C3CC4CC(C3)CC2C4)c(C)n1-c1ccccc1 (stereo not drawn)	0.0138 µM	–	0.00631 µM	–	3.01 µM	218
Cc1nc(C(=O)NC2C3CC4CC(C3)C2C4)c(C)n1-c1ccccc1 (stereo not drawn)	0.0097 µM	–	0.00794 µM	–	5.44 µM	561
CCc1nc(C(=O)NC23CC4CC(CC(C4)C2)C3)c(C)n1-c1ccccc1	0.0016 µM	0.00501 µM	0.00158 µM	–	4.15 µM	2600
CCCCCOc1c(OC)ccc2cc(C(=O)NCc3ccc4c(c3)OCO4)c(=O)[nH]c12	–	–	–	–	3.92 µM	–
Cc1c(C(=O)NC[C@H]2C[C@@H]3C[C@H](C2)C3(C)C)ncn1-c1ccccc1	0.175 µM	–	0.158 µM	–	> 10 µM	> 57
O=C(NC12CC3CC(CC(C3)C1)C2)c1nc(Cl)n(-c2ccccc2)c1Cl	0.05 µM	0.00794 µM	0.0794 µM	–	> 1 µM	> 20
